Experimental data of several laboratories.
Observed: enzyme activity
Mode: inhibitor
Rps6ka1: Ribosomal protein S6 kinase alpha-1 (Rps6ka1, Rattus norvegicus, UniProt Q63531)
WEE2: Wee1-like protein kinase 2 (WEE2, Homo sapiens, UniProt P0C1S8)
HIPK4: Homeodomain-interacting protein kinase 4 (HIPK4, Homo sapiens, UniProt Q8NE63)
MARK2: Serine/threonine-protein kinase MARK2 (MARK2, Homo sapiens, UniProt Q7KZI7)

CC1CS(=O)(=O)CCN1/N=C/c1ccc([N+](=O)[O-])o1 (stereo not shown)
remaining activity (TcPGFS (Trypanosoma cruzi, UniProt Q8I6L9); 200 µM): 6%

Cc1cnc(NC2CCOCC2)nc1-n1cnc(C(=O)NC(CN)c2cc(F)cc(Cl)c2)c1 (stereo not shown)
remaining activity (Rps6ka1; radiometric; 1 µM): 53%

COc1cc(Cl)c(C(=O)N[C@@H](CN[C@H]2CC[C@@H](N)CC2)Cc2ccc(C#N)cc2)cc1-c1ccc(CN[C@H](C)c2ccc(C)cc2)o1
remaining activity (WEE2; 1 µM): 89%

N#Cc1cccc(Nc2nc3cc(C(=O)O)ccc3c3cncnc23)c1
remaining activity (HIPK4; radiometric; 1 µM): 35%

Cc1ccc(C(=O)Nc2ccc(CN3CCN(C)CC3)c(C(F)(F)F)c2)cc1C#Cc1cnc2cccnn12
remaining activity (WEE2; 23.5 nM): 96%

Cc1nn(CC(F)(F)F)cc1Nc1nccc(NCc2ccc(S(N)(=O)=O)cc2)n1
remaining activity (MARK2; radiometric; 1 µM): 108%

O=C(O)c1ccc2c(c1)nc(NCCc1cccc(F)c1)c1ccncc12
remaining activity (HIPK4; radiometric; 1 µM): -10%

NS(=O)(=O)c1ccc(CNc2ccnc(Nc3cccc(CN4CCOCC4)c3)n2)cc1
remaining activity (MARK2; radiometric; 1 µM): 102%

O=C(O)c1ccc2c(c1)nc(NCCc1cccc(Cl)c1)c1ncncc12
remaining activity (HIPK4; radiometric; 1 µM): 53%

CCCOc1ccc(OC)c(F)c1C(=O)c1ccc(C(=O)N[C@@H]2CNC[C@H]2NC(=O)c2ccc3[nH]ncc3c2)cc1
remaining activity (Rps6ka1; 0.5 µM): 77%
